In ChEMBL document CHEMBL1122207, “Antitumor agents. 2. Bisguanylhydrazones of anthracene-9,10-dicarboxaldehydes” (1982):

Legend:
Assay type in all cases: functional
Mus musculus [1] = species on record: Mus musculus; test: Cures is the number of survivors of the total treated animals (12 mice) with P-388 leukemia, at 30 days.
How it was run: (§1)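 BDF1 or CDF1 mice given 10^6 ascitic P-388 leukemia cells ip, then treated ip on days 1, 5 and 9. Cures are survivors over total treated at 30 days.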

Mus musculus [2] = species on record: Mus musculus; test: Cures is the number of survivors of the total treated mice (6) with P-388 leukemia, at 30 days.; how it was run: as §1
Mus musculus [3] = test: Percent increase in median life span of BDF1 mice with B-16 melanoma at dose 6 mg/kg administered intraperitoneally; range 100-167; 1-9 days of ip treatment relative to tumor inoculation; conditions: BDF1, B16, ip, route intraperitoneal
How it was run: (§2)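 BDF1 mice were implanted ip with a homogenate from 0.05 g of B-16 melanoma. Ip dosing ran on days 1-9, starting 24 h after implant, in dose-response studies following NCI protocols. The read-out was percent increase in life span (ILS). T/C ≥125% was taken as significant.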

Mus musculus [4] = test: Percent increase in median life span of BDF1 mice with advanced L-1210 leukemia administered intraperitoneally; treatment day +2 ip
Mus musculus [5] = species on record: Mus musculus; test: Cures is the number of survivors of the total treated mice (20) with B-16 melanoma, at 60 days.
How it was run: (§3)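 BDF1 mice were implanted ip with a homogenate from 0.05 g of B-16 melanoma and dosed ip on days 1-9. Cures are survivors over total at 60 days.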

Mus musculus [6] = test: Percent increase in median life span of BDF1 mice with P-388 leukemia at dose 50 mg/kg administered intraperitoneally; range 25-91%; range 25-91%, 1, 5, 9 days of ip treatment relative to tumor inoculation; conditions: BDF1, P388, ip, 216 h, route intraperitoneal
How it was run: (§4)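 BDF1 or CDF1 mice given 10^6 ascitic leukemia cells ip, then dosed ip on days 1, 5 and 9. Read-out is percent increase in life span versus untreated controls. Cures were scored as survivors/total at 30 days; when cures reached 50% or more, the run was extended until a specific ILS could be calculated. T/C ≥125% counted as significant.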

Mus musculus [7] = test: Percent increase in median life span of BDF1 mice with advanced P-388 leukemia at dose 25 mg/kg administered intraperitoneally; 4, 8, 12 days of ip treatment relative to tumor inoculation; conditions: P388, ip, 288 h, route intraperitoneal
Mus musculus [8] = test: Percent increase in median life span of BDF1 mice with Colon 26 at dose 12.5 mg/kg administered intraperitoneally; 1, 5, 9 days of ip treatment relative to tumor inoculation; conditions: BDF1, Colon 26, ip, 216 h, route intraperitoneal
Mus musculus [9] = species on record: Mus musculus; test: Cures is the number of survivors of the total treated mice (8) with Colon 26, at 60 days.
Mus musculus [10] = test: Percent increase in median life span of BDF1 mice with advanced L-1210 leukemia at dose 200 mg/kg administered intraperitoneally; treatment day +2 iv; conditions: L1210
Mus musculus [11] = species on record: Mus musculus; test: Cures is the number of survivors of the total treated mice (10) with B-16 melanoma, at 60 days.; how it was run: as §3
Mus musculus [12] = test: Percent increase in median life span of BDF1 mice with P-388 leukemia at dose 100 mg/kg administered intraperitoneally; 1, 5, 9 days of ip treatment relative to tumor inoculation; conditions: BDF1, P388, ip, 216 h, route intraperitoneal; how it was run: as §4
Mus musculus [13] = test: Percent increase in median life span of BDF1 mice with B-16 melanoma at dose 25 mg/kg administered intraperitoneally; 1-9 days of ip treatment relative to tumor inoculation; conditions: BDF1, B16, ip, route intraperitoneal; how it was run: as §2
Mus musculus [14] = species on record: Mus musculus; test: Cures is the number of survivors of the total treated mice (6) with advanced L-1210 leukemia, at 30 days.
How it was run: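 Advanced L-1210 leukemia, with ip treatment on days 5, 9 and 13 relative to tumor inoculation.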

Mus musculus [15] = test: Percent increase in median life span of BDF1 mice with madison lung 109 leukemia administered intraperitoneally
Mus musculus [16] = test: Percent tumor inhibition at non-lethal dose was determined in BDF1 mice with madison lung 109 leukemia; 1, 5, 9 days of sc treatment relative to tumor inoculation
Mus musculus [17] = test: Percent increase in median life span of BDF1 mice with Colon 26 at dose 25 mg/kg administered intraperitoneally; 1, 5, 9 days of ip treatment relative to tumor inoculation; conditions: BDF1, Colon 26, ip, 216 h, route intraperitoneal
Mus musculus [18] = test: Percent increase in median life span of BDF1 mice with B-16 melanoma at dose 1.5 mg/kg administered intraperitoneally; conditions: BDF1, B16, ip, route intraperitoneal; how it was run: as §2
Mus musculus [19] = species on record: Mus musculus; test: Cures is the number of survivors of the total treated mice (9) with P-388 leukemia, at 30 days.; how it was run: as §1
Mus musculus [20] = test: Percent increase in median life span of BDF1 mice with P-388 leukemia at dose 12.5 mg/kg administered intraperitoneally; conditions: BDF1, P388, ip, route intraperitoneal
Mus musculus [21] = test: Percent increase in median life span of BDF1 mice with B-16 melanoma at dose 300 mg/kg administered intraperitoneally; conditions: BDF1, B16, ip, route intraperitoneal; how it was run: as §2
Mus musculus [22] = species on record: Mus musculus; test: Anticancer activity measured as the number of survivors of the total treated mice with P-388 leukemia at 30 days.; how it was run: as §1
Mus musculus [23] = test: Percent increase in median life span of BDF1 mice with P-388 leukemia at dose 300 mg/kg administered intraperitoneally; conditions: BDF1, P388, ip, route intraperitoneal
Mus musculus [24] = species on record: Mus musculus; test: Cures is the number of survivors of the total treated mice (10) with advanced B-16 melanoma, at 30 days.
Mus musculus [25] = species on record: Mus musculus; test: Cures is the number of survivors of the total treated mice (6) with L-1210 leukemia, at 30 days.
Mus musculus [26] = test: Percent increase in median life span of BDF1 mice with L-1210 leukemia at dose 3.1 mg/kg administered intraperitoneally; 1, 5, 9 days of ip treatment relative to tumor inoculation; conditions: BDF1, L1210, ip, 216 h, route intraperitoneal; how it was run: as §4
Mus musculus [27] = test: Percent increase in median life span of BDF1 mice with B-16 melanoma at dose 6.25 mg/kg administered intraperitoneally; 1-9 days of ip treatment relative to tumor inoculation; conditions: BDF1, B16, ip, route intraperitoneal; how it was run: as §2
Mus musculus [28] = test: Percent increase in median life span of BDF1 mice with advanced B-16 melanoma at dose 12.5 mg/kg administered intraperitoneally; 5, 9, 13 days of ip treatment relative to tumor inoculation; conditions: BDF1, B16, ip, 312 h, route intraperitoneal
Mus musculus [29] = species on record: Mus musculus; test: Cures is the number of survivors of the total treated mice (12) with P-388 leukemia, at 30 days.; how it was run: as §1
Mus musculus [30] = test: Percent increase in median life span of BDF1 mice with P-388 leukemia at dose 12.5 mg/kg administered intraperitoneally; range 90-100%; range 90-100%, 1, 5, 9 days of ip treatment relative to tumor inoculation; conditions: BDF1, P388, ip, 216 h, route intraperitoneal; how it was run: as §4
Mus musculus [31] = test: Percent increase in median life span of BDF1 mice with Colon 26 at dose 6.2 mg/kg administered intraperitoneally; 1, 5, 9 days of ip treatment relative to tumor inoculation; conditions: BDF1, Colon 26, ip, 216 h, route intraperitoneal
Mus musculus [32] = species on record: Mus musculus; test: Cures is the number of survivors of the total treated mice (10) with Colon 26, at 60 days.
Mus musculus [33] = species on record: Mus musculus; test: Cures is the number of survivors of the total treated mice (26) with Colon 26, at 60 days.
Mus musculus [34] = test: Percent increase in median life span of BDF1 mice with advanced L-1210 leukemia at dose 50 mg/kg administered intraperitoneally; treatment day +2 iv; conditions: L1210
Mus musculus [35] = species on record: Mus musculus; test: Cures is the number of survivors of the total treated mice (24) with P-388 leukemia, at 30 days.; how it was run: as §1
Mus musculus [36] = test: Percent increase in median life span of BDF1 mice with advanced B-16 melanoma at dose 25 mg/kg administered intraperitoneally; 5, 9, 13 days of ip treatment relative to tumor inoculation; conditions: B16, ip, 312 h, route intraperitoneal
Mus musculus [37] = test: Percent increase in median life span of BDF1 mice with B-16 melanoma at dose 12 mg/kg administered intraperitoneally; Range 144-145%, 1-9 days of ip treatment relative to tumor inoculation; conditions: BDF1, B16, ip, route intraperitoneal; how it was run: as §2
Mus musculus [38] = test: Percent increase in median life span of BDF1 mice with P-388 leukemia at dose 25 mg/kg administered intraperitoneally; 1, 5, 9 days of ip treatment relative to tumor inoculation; conditions: BDF1, P388, ip, 216 h, route intraperitoneal; how it was run: as §4
Mus musculus [39] = species on record: Mus musculus; test: Cures is the number of survivors of the total treated mice (5) with L-1210 leukemia, at 30 days.
Mus musculus [40] = test: Percent increase in median life span of BDF1 mice with L-1210 leukemia at dose 25 mg/kg administered intraperitoneally; 1, 5, 9 days of ip treatment relative to tumor inoculation; conditions: BDF1, L1210, ip, 216 h, route intraperitoneal; how it was run: as §4
Mus musculus [41] = test: Cures is the number of survivors of the total treated mice (6) with advanced L-1210 leukemia, at 30 days; treatment day +2 iv
How it was run: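 Advanced L-1210 leukemia, treated iv once on day +2 relative to tumor inoculation.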

Mus musculus [42] = species on record: Mus musculus; test: Cures is the number of survivors of the total treated mice (6) with P-388 leukemia, at 60 days.
Mus musculus [43] = test: Percent increase in median life span of BDF1 mice with B-16 melanoma at dose 0.8 mg/kg administered intraperitoneally; conditions: BDF1, B16, ip, route intraperitoneal; how it was run: as §2
Mus musculus [44] = test: Percent increase in median life span of BDF1 mice with P-388 leukemia at dose 5 mg/kg administered intraperitoneally; conditions: BDF1, P388, ip, route intraperitoneal

## Cl.Cl.N=C(NCc1ccco1)N/N=C/c1c2ccccc2c(/C=N/NC(=N)NCc2ccco2)c2ccccc12
Mus musculus [1]
  Cures: 0
Mus musculus [2]
  Cures: 0
Mus musculus [3]
  ILS at 6 mg/kg: 167%
Mus musculus [4]
  ILS: <25%
Mus musculus [5]
  Cures: 6
Mus musculus [6]
  ILS at 50 mg/kg: 91%
Mus musculus [7]
  ILS at 25 mg/kg: 56%
Mus musculus [8]
  ILS at 12.5 mg/kg: 109%
Mus musculus [9]
  Cures: 0

## CC1(C)CN=C(N/N=C/c2c3ccccc3c(/C=N/NC3=NCC(C)(C)CN3)c3ccccc23)NC1.Cl.Cl
Mus musculus [10]
  ILS at 200 mg/kg: 29%
Mus musculus [11]
  Cures: 4
Mus musculus [12]
  ILS at 100 mg/kg: 205%
Mus musculus [7]
  ILS at 25 mg/kg: 88%
Mus musculus [13]
  ILS at 25 mg/kg: 143%
Mus musculus [9]
  Cures: 0
Mus musculus [14]
  Cures: 0
Mus musculus [15]
  ILS: <25%
Mus musculus [16]
  Inhibition: 31%
Mus musculus [17]
  ILS at 25 mg/kg: 153%

## C(=N\NC1=NCC2(CC2)CN1)/c1c2ccccc2c(/C=N/NC2=NCC3(CC3)CN2)c2ccccc12.Cl.Cl
Mus musculus [11]
  Cures: 4
Mus musculus [18]
  ILS at 1.5 mg/kg: 127%
Mus musculus [19]
  Cures: 1
Mus musculus [20]
  ILS at 12.5 mg/kg: 100%

## N/C(S)=N/N=C/c1c2ccccc2c(/C=N/N=C(\N)S)c2ccccc12
Mus musculus [21]
  ILS at 300 mg/kg: 0%
Mus musculus [22]
  Cures: 0
Mus musculus [23]
  ILS at 300 mg/kg: 71%

## Cl.Cl.Clc1ccc2c(/C=N/NC3=NCCN3)c3ccccc3c(/C=N/NC3=NCCN3)c2c1
Mus musculus [24]
  Cures: 0
Mus musculus [25]
  Cures: 0
Mus musculus [26]
  ILS at 3.1 mg/kg: 37%
Mus musculus [11]
  Cures: 4
Mus musculus [27]
  ILS at 6.25 mg/kg: 206%
Mus musculus [28]
  ILS at 12.5 mg/kg: 32%
Mus musculus [29]
  Cures: 2
Mus musculus [30]
  ILS at 12.5 mg/kg: 95%
Mus musculus [31]
  ILS at 6.2 mg/kg: 100%
Mus musculus [32]
  Cures: 1

## C/N=C(\N)N/N=C/c1c2ccccc2c(/C=N/N/C(N)=N/C)c2ccccc12
Mus musculus [24]
  Cures: 5
Mus musculus [2]
  Cures: 1
Mus musculus [33]
  Cures: 2
Mus musculus [34]
  ILS at 50 mg/kg: 50%
Mus musculus [5]
  Cures: 8
Mus musculus [35]
  Cures: 6
Mus musculus [36]
  ILS at 25 mg/kg: 62%
Mus musculus [37]
  ILS at 12 mg/kg: 145%
Mus musculus [38]
  ILS at 25 mg/kg: 157%
Mus musculus [39]
  Cures: 0
Mus musculus [40]
  ILS at 25 mg/kg: 62%
Mus musculus [41]
  Cures: 0
Mus musculus [7]
  ILS at 25 mg/kg: 108%
Mus musculus [8]
  ILS at 12.5 mg/kg: 129%
Mus musculus [15]
  ILS: 53%
Mus musculus [16]
  Inhibition: 89%

## COc1cccc2c1C(=O)c1c(O)c3c(c(O)c1C2=O)C[C@@](O)(C(=O)CO)C[C@@H]3O[C@H]1C[C@H](N)[C@H](O)[C@H](C)O1 [DOXORUBICIN]
Mus musculus [42]
  Cures: 1
Mus musculus [5]
  Cures: 18
Mus musculus [43]
  ILS at 0.8 mg/kg: 275%
Mus musculus [44]
  ILS at 5 mg/kg: 159%
